Inhibition data for two compounds are collected here from ChEMBL document CHEMBL4346713, “Design, synthesis and docking studies of benzimidazole derivatives as potential EGFR inhibitors” (2019).

Assay [1] has as its system MCF7. Briefly: Antiproliferation activity against human MCF7 cells assessed as inhibition of cell proliferation at 10 uM by MTT assay relative to control. It is filed as functional. Put shortly: (§1)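 Cells grown at 37°C in high-glucose DMEM with 10% FBS, 2 mM L-glutamine and 1% penicillin–streptomycin. Compounds, dissolved in DMSO, were added at 80% confluency, with DMSO-only and untreated wells as controls. MTT in PBS was then added for 2 h at 37°C. Formazan was dissolved in DMSO and read at 550 nm, with viability expressed relative to control cells set as 100%.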

Assay [2] has as its system MCF7. Briefly: Antiproliferation activity against human MCF7 cells assessed as inhibition of cell proliferation at 1 uM by MTT assay relative to control. It is filed as functional. Summed up:
as §1

Calls of active or inactive are those of the source. The calls are words filed in the database; no cut-off is given here.

For `S=c1[nH]nc(Cn2c(-c3ccc(OCc4ccccc4)c(OCc4ccccc4)c3)nc3ccccc32)n1CCN1CCOCC1`, the inhibition entry in assay [1] is “inactive”.

As to `C#Cc1cccc(Nc2ncnc3cc(OCCOC)c(OCCOC)cc23)c1` [ERLOTINIB], in assay [2], the inhibition at 1 µM is 60%.
